Glyco luc inh = blocks N-linked glycosylation in D54 reporter cells. D54 ERlucT glycosylation luciferase reporter, 24 h; percent of 100 nM tunicamycin response. actives 0.23% (n = 360,000). reporter increase, % at 12.5 µM;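 active = mean luciferase reporter signal, scaled so untreated is 0 and the glycosylation-blocking control 100, at or above a set limit in every replicate; inconclusive = mean reaches the limit but not every replicate does; inactive = mean below the limit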;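 also: luciferase carries N-glycosylation sites so blocking glycosylation raises the light; 0% = median of neutral control wells and 100% = median of 100 nM tunicamycin wells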
HSF1 activator = increases HSF-1 driven luciferase reporter signal | NIH3T3-HGL HSF-1 luciferase reporter, MG132, 8 h; 100% = twice DMSO control signal | activation, % at 9 µM | actives 1.7% (n = 300,000);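 active = mean replicate activation of at least 50% with a set share of replicates each reaching 50%; inconclusive = only one of those two conditions met; inactive = mean below 50% and too few replicates reaching it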;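 also: 0% = median of the neutral control wells and 100% = twice that signal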
T cruzi inh = T. cruzi replication inhibition. T. cruzi beta-gal in NIH3T3, luminescence, 90 h. inhibition, % (concentration not given with the values). actives 1.4% (n = 300,000);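 active = mean inhibition across valid replicates above about 55%, limit read from the data; inconclusive = mean below that limit but half or more replicates reach it; inactive = mean below it, under half of replicates reach it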;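 also: signal also drops with host cell toxicity which is not excluded here; 0% = plate median of DMSO wells and 100% = zero luminescence signal; higher percent means less beta-gal luminescence so fewer parasites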
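Incubation – ≥90 h infection period, 3 h prior cell attachment · System – NIH/3T3 fibroblasts plus reporter T. cruzi · Doses – compound pinned at 50 nL/well, DMSO · Read-out basis – percent inhibition of parasite-derived β-gal signal · Signal – luminescent β-galactosidase signal after 60 min lysis · Also added – 5000 T. cruzi trypomastigotes/well · Medium – Low-serum DMEM with 2% FBS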
PvdQ inh = blocks Pseudomonas aeruginosa PvdQ acylase activity. actives 0.063% (n = 340,000). purified PvdQ acylase, fluorescence plate reader. inhibition, % at 10 µM; in the data active = inhibition above about 30%, passing the limit was not always enough; inconclusive = no clear call, values can overlap the other calls;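 also: 0% = vehicle neutral wells and 100% = reference inhibitor wells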
PfHsp90 yeast 2 = inhibits growth of yeast expressing Plasmodium falciparum Hsp90. S. cerevisiae expressing PfHsp90, BacTiter-Glo ATP, 48 h; yeast lacking PDR1 and PDR3 efflux regulators. inhibition, % at 9.4 µM. actives 0.32% (n = 310,000);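 active = every replicate shows inhibition above about 80%, whatever the replicate mean, limit read from the data; inconclusive = mean inhibition reaches the set limit but some replicate falls short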;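 also: 0% = DMSO neutral controls and 100% = 20 µM radicicol positive controls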
CaV13 FRET inh = Primary screen for inhibitors of IQ motif and Ca2+-dependent inactivation inhibitor domain binding in CACNA1D, Förster resonance energy transfer in living cells, … | HEK cells, CFP/YFP FRET ICDI-IQ, plate reader, 10 min; percent FRET-ratio fall versus neutral wells | inhibition, % at 12.3 µM | actives 0.098% (n = 340,000) | AID 743397;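 active = mean replicate inhibition of at least 30% and at least 1% of replicates passing that level; inconclusive = only one of the two criteria is met; inactive = neither criterion is met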;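 also: 0% = median of the neutral control wells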
An asterisk follows results filed as active; ? = inconclusive; · = not tested or not shown. In the library only some 3% were active in any assay of this set; here they are far more common.

SMILES	Glyco luc inh	HSF1 activator	T cruzi inh	PvdQ inh	PfHsp90 yeast 2	CaV13 FRET inh
C=CCn1c(SCC(=O)NC2CCCC2)nc2scc(-c3ccco3)c2c1=O	0.0	61.0*	20.5	-10.7	30.0	·
Cc1cccc(NC(=O)CSc2nnc(-c3ccco3)c(-c3ccco3)n2)c1C	3.2	88.6*	19.4	8.4	9.9	·
CN1/C(=C\C=[N+](C)c2ccccc2)C(C)(C)c2ccccc21	2.4	-4.6	63.6*	-6.1	0.3	-8.2
Cc1ccc(-c2nnc(-c3ccccc3)c(N3CCOCC3)n2)cc1	-2.9	11.0	40.2	-10.9	0.2	-5.4
Cc1ccsc1C(=O)Nc1ccc(C(=O)O)cc1	-1.6	·	·	1.1	12.9	-4.7
Cc1ccc(S(=O)(=O)Cc2ccc(C(=O)N3CCN(Cc4ccccc4)CC3)o2)cc1	-0.3	17.4	6.1	-11.1	-16.4	5.0
O=C(/C=C/c1ccccc1)NC(NC(=S)Nc1ccc(Cl)cc1)C(Cl)(Cl)Cl (stereo not given)	7.6	7.2	72.0*	-10.4	34.9	-4.7
O=C(Nc1nc(-c2cccs2)cs1)c1ccc([N+](=O)[O-])o1	-11.0	·	·	-10.6	84.5*	-5.0
Cc1cccc(C(=O)OCC(=O)c2ccc3c(c2)OCCO3)c1O	-9.8	·	·	-1.9	·	-14.3
O=S(=O)(/N=C(/Nc1cccc2ccccc12)c1ccccc1)c1ccc(F)cc1	-6.0	51.8*	16.8	0.9	6.3	-2.0
COc1ccccc1OCc1nc2ccccc2[nH]1	-3.9	58.2*	-3.1	5.6	20.3	-5.3
O=S(=O)(c1cccc(-c2nnc(SCc3nc4ccccc4s3)o2)c1)N1CCOCC1	-2.3	53.7*	-4.8	-3.0	24.7	·
c1cc(-c2ccc(N3CCOCC3)cc2)n2ccnc2c1	2.9	·	·	·	·	-5.5
Cc1nc(-c2ccncc2)nc(NCCNc2ncccc2C(F)(F)F)c1Cl	-3.4	13.2	76.7*	-15.3	10.5	-2.9
O=C(C[n+]1ccc(Cc2ccccc2)cc1)Nc1ccc([N+](=O)[O-])cc1Cl	1.8	-0.5	5.8	-12.9	19.8	7.5
Cc1ccc(C(=O)N(C)Cc2nc3ccccc3c(=O)[nH]2)cc1NC(=O)c1ccco1	2.6	·	·	8.3	-4.7	-4.7
COc1ccc(C2CC(=O)C(c3ccc(C(N)=O)cc3)=CN2Cc2ccccc2)cc1 (stereo not given)	·	·	·	·	·	-4.6
CCN1CCN(CCCOc2ccccc2-c2ccccc2)CC1	-2.7	·	·	-7.1	-11.3	3.7
O=C(/C=C/c1ccc([N+](=O)[O-])cc1)Nc1cccnc1	-3.7	54.1*	-19.1	-2.9	18.9	-3.5
CCOC(=O)C1=CCN(S(=O)(=O)c2ccc(Cl)cc2)C1c1ccc(Br)cc1 (stereo not given)	·	·	·	·	·	-2.4
Cc1sc2ncnc(N3CCC(C(=O)N(C)CC(=O)Nc4ccc(Cl)c(C(F)(F)F)c4)CC3)c2c1C	-3.5	-8.8	58.0*	12.5	-4.2	-6.5
CC(=O)c1ccc(N(C(=O)Cc2c[nH]c3ccccc23)C(C(=O)NC2CCCCC2)c2cccs2)cc1 (stereo not given)	0.6	31.9	31.2	-7.5	·	-5.8
CCN(CC)CCCNc1nc(-c2ccccc2)nc2ccccc12	8.3	11.8	11.1	-11.1	-7.4	-2.5
Cc1ccc(NC(=S)Nc2ccccn2)c(C)c1	-3.9	60.3*	2.5	4.8	1.9	-16.9
Cc1cc2c(c(=O)o1)[C@@]1(C(=O)N(c3ccccc3)c3ccccc31)C1=C(CCCC1=O)O2	·	·	·	·	·	-7.4
SMILES	Glyco luc inh	HSF1 activator	T cruzi inh	PvdQ inh	PfHsp90 yeast 2	CaV13 FRET inh
O=C(OCn1ncc(Cl)c(Cl)c1=O)c1cccc(C(F)(F)F)c1	-16.1	31.0	54.3	-3.2	99.0*	·
Oc1ccc(Nc2nc(-c3ccccc3)nc3ccccc23)cc1	1.2	11.1	-0.6	7.1	-8.9	·
COC(=O)c1ccc(OC)c(CSc2nnc(-c3ccc(C)cc3)o2)c1	1.2	·	·	10.0	-0.4	-14.2
Clc1ccc(OCCOCCN2CCCCC2)c(Br)c1	-1.4	-1.3	59.1*	2.1	-9.4	-5.6
CC(C)(C)c1cc(NCc2ccccn2)n2ncc(-c3ccccc3)c2n1	-4.6	·	·	-3.8	108.3*	-4.7
N#Cc1ccc(Cl)cc1NC(=O)CNCc1cccs1	-1.4	64.8*	-9.4	-9.7	-9.4	-4.8
c1ccc(N=Nc2ccc3cccccc2-3)cc1	25.8*	75.4*	-2.5	-19.5	-0.7	-6.7
O=C(Nc1cccc(NC(=O)c2ccc([N+](=O)[O-])o2)c1)c1ccco1	?	92.6*	20.7	1.6	6.1	-2.0
COc1cc2c(cc1OC)C(C(=O)O)C(c1ccc3c(c1)OCO3)N(C)C2=O (stereo not given)	·	·	·	·	·	-11.4
O=C(Nc1nnc([C@H]2C[C@H](O)[C@@H](CO)O2)s1)c1ccc(Oc2ccccc2)cc1	-0.4	·	·	·	·	-12.8
COc1ccc(N(C(=O)c2ccncc2)S(=O)(=O)c2ccc(Cl)cc2)cc1	-2.7	9.1	-4.7	-7.8	96.9*	·
CC1=C(c2ccccc2)C(=O)C(C)(C)CC1=O	·	·	·	·	·	-6.3
O=C(O)c1cccc2c1Cc1cc(Cl)ccc1-2	3.3	·	·	-16.9	107.2*	-7.6
Cc1noc(/C=C/N(C)C)c1S(=O)(=O)N1CCCC(C(=O)NC2CCCCC2)C1 (stereo not given)	-2.2	-15.2	61.8*	1.0	6.2	-3.7
O=C(NCc1ccco1)c1ccc(N2CCCCC2)c([N+](=O)[O-])c1	-0.8	19.0	26.8	3.6	-5.3	-3.1
Cc1ccc(-c2nc(CN3CCCCC3c3cccc(F)c3)c(C)o2)o1 (stereo not given)	-3.7	28.6	9.4	-4.9	-2.0	-6.6
CCOCCCn1c(=N)c(C(=O)NCc2ccc3c(c2)OCO3)cc2c(=O)n3ccccc3nc21	·	7.6	59.5*	·	·	-5.5
CSc1cccc(NC(=S)N(Cc2ccccc2)Cc2cccnc2)c1	-3.4	3.8	82.5*	-7.0	-69.3	3.1
C[C@@H]1CN([C@@H](C)CO)C(=O)CCCn2cc(nn2)CO[C@H]1CN(C)C(=O)c1ccc(N2CCN(C)CC2)cc1	·	·	·	·	·	-5.4
CC(=O)OC[C@@H]1CN(Cc2ccccc2)C[C@H](n2cnc3c(N4CCOCC4)ncnc32)O1	2.6	·	·	·	·	-9.8
O=C(NNC(=S)Nc1ccc(Cl)c(Cl)c1)c1ccccn1	-9.6	2.8	62.2*	3.0	-53.5	-1.3
Cn1c(=O)[nH]c(=O)c2c1nc(N/N=C/c1ccncc1)n2Cc1ccc(F)cc1	19.1	40.6	-28.1	·	·	2.1
COc1ccncc1-c1ccc(C2=CC(=O)CC(C)(C)C2=O)cc1	3.7	·	·	·	·	-5.6
Cc1cccc2sc(N(CCCN(C)C)C(=O)COc3ccc(Cl)cc3)nc12	-3.0	-10.8	53.7	-17.3	-24.9	-2.4

Bioassay records as filed in PubChem BioAssay.
